Like-named read-outs stand apart in the source and are kept apart here. Values belong to the molecule of their own block, whether it stands above or below them.
Columns and labels:
NAT1 [1] = settings: cited from earlier work; for IC50: read-out: IC50 NAT1
recombinant human NAT2 = target: T1, recombinant human NAT2 (Homo sapiens, UniProt P11245); assay: Recombinant human NAT2; type: biochemical; settings: for inhibition of human NAT2: at concentrations up to 2 mM
T1 sequence (P11245 1-290): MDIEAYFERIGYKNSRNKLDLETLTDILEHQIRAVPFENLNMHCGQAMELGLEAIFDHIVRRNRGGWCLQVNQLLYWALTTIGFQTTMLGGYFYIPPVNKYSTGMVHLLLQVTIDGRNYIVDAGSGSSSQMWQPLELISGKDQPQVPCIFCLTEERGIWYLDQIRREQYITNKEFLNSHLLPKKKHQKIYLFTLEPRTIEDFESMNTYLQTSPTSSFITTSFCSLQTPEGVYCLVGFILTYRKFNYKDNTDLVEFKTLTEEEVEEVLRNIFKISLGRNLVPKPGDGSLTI
Method in brief: (§1)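 Lysates of S. pombe stably expressing recombinant human NAT1 (10 μM PABA) or NAT2 (10 μM SMZ) were run with 100 μM acetyl-CoA over a test-compound concentration series. Substrate and N-acetylated product were separated and measured by HPLC. IC50 came from nonlinear regression, reported as mean ± SEM (n=3).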

NAT1 [2] = target: T2, NAT1 (Homo sapiens, UniProt P18440); assay: Recombinant human NAT1; type: biochemical; settings: for fold less potent than compound 10 towards recombinant human NAT1: in vitro IC50 comparison; for IC50 NAT2/IC50 NAT1: ratio; for IC50 NAT2/IC50 NAT1 / fold lower IC50 for NAT1 versus NAT2: PABA (NAT1) vs SMZ (NAT2)
T2 sequence (P18440 1-290): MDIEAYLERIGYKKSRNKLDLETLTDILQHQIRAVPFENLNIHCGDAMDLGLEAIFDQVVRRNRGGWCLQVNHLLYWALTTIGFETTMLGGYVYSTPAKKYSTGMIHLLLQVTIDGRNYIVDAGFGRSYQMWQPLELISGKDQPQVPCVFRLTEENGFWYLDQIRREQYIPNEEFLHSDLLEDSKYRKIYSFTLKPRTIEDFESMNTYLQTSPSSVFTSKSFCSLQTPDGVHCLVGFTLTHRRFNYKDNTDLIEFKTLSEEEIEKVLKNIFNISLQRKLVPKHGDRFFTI
Method in brief: as §1

[3] = test system: endogenous NAT1 in MDA-MB-231 cells; assay: N-acetylation capacity in MDA-MB-231 cells; type: cell-based, human; settings: 10 μM ABP or PABA, 4 hr
Method in brief: (§2)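 Cells grown in DMEM with 10% FBS, penicillin and streptomycin at 37°C, 5% CO2, were taken to confluence. They were then exposed for 4 hr at 37°C to medium with 10 μM ABP or PABA and test compound. Collected medium was acidified with 1/10 volume 1 M acetic acid and spun at 13,000 g for 10 min. The supernatant was analysed by HPLC for N-acetyl products; n=3, mean ± SEM.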

NAT2 = assay: SMZ N-acetylation in situ in cryopreserved human hepatocytes; type: cell-based; settings: 50 μM SMZ, 24 hr, concentrations up to 200 μM
Method in brief: (§3)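 Cultured cryopreserved human hepatocytes from five donors, all of intermediate NAT2 acetylator genotype, were incubated for 24 hr with 50 μM PABA or SMZ plus varying test-compound concentrations. Parent substrates and N-acetylated metabolites were separated and quantified by HPLC. Each point is the mean ± SEM over the 5 samples.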

[4] = test system: endogenous NAT1 in MCF-7 cells; assay: N-acetylation capacity in MCF-7 cells; type: cell-based, human; settings: 10 μM ABP or PABA, 4 hr
Method in brief: as §2

NAT1 [5] = target: T2, NAT1; type: biochemical; settings: ABP as substrate
Method in brief: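 Recombinant human NAT1 or NAT2 expressed in Schizosaccharomyces pombe, assayed in yeast lysate with 10 μM ABP, 100 μM acetyl-CoA and test compound at 0–200 μM. Substrate and N-acetylated product were separated and quantified by HPLC. The value is the mean ± SD of 3 experiments, with IC50 for each isozyme from nonlinear regression.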

MCF-7 cells = assay: CytoSelect cell invasion assay, MCF-7; type: cell-based, human; settings: 24 hr, 0, 31.25, 62.5, 125 μM
Method in brief: (§4)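 CytoSelect 24-well colorimetric invasion assay: 300,000 cells were seeded and allowed to invade toward medium containing 10% FBS for 24 hr with test compound present. Invasion was expressed as a percentage of the DMSO vehicle control. Mean ± SEM (n=3).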

NAT1 [6] = target: T2, NAT1; assay: PABA N-acetylation in situ in cryopreserved human hepatocytes; type: cell-based
Method in brief: as §3

[7] = target: T3, human NAT1 expressed in CHO cells (Homo sapiens, UniProt P18440); assay: N-acetylation in situ in UV5 CHO cells expressing human NAT1 and CYP1A1; type: cell-based
T3 sequence (P18440 1-290): T2 sequence (P18440 1-290)
Method in brief: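 UV5 CHO cells (nucleotide excision repair-deficient, XPD mutant) stably transfected with human CYP1A1 and NAT1*4 were plated 24 hr beforehand. Medium was then replaced with α-MEM containing 10 μM PABA or ABP plus test compound. After 2 hr, medium was sampled and N-acetylation quantified by HPLC. Mean ± SD of 3 experiments; IC50 by nonlinear regression.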

human NAT1 = assay: Reversibility of NAT1 inhibition in primary hepatocytes; type: cell-based; settings: 100 or 200 μM for 1 hr, removed, then 10 μM PABA for 5 hr
MCF-10A cells = assay: AlamarBlue cell viability and proliferation, MCF-10A; type: cell-based, human
Method in brief: (§5)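 Cells were seeded in 96-well plates and left 24 hr. They were then treated with test compound (0–250 μM) in their own medium for up to 144 hr: MEBM with supplements for MCF-10A, DMEM with 10% FBS for MDA-MB-231. AlamarBlue (1/10 culture volume) was added 1 hr before each time point at 37°C, then fluorescence read (ex 570, em 580 nm). Mean ± SEM (n=4).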

MDA-MB-231 cells [8] = assay: CytoSelect cell invasion assay, MDA-MB-231; type: cell-based, human; settings: 24 hr, 0, 31.25, 62.5, 125 μM
Method in brief: as §4

MDA-MB-231 cells [9] = assay: AlamarBlue cell viability and proliferation, MDA-MB-231; type: cell-based, human
Method in brief: as §5

[10] = read-out: IC50 for NAT1, in vitro, recombinant in yeast, 10 μM PABA, 100 μM AcCoA, Mean ± SEM (n=3)

Molecule: O=C1NC(=S)S/C1=C\c1ccccc1O [(Z)-5-(2-hydroxybenzylidene)-2-thioxothiazolidin-4-one]
IC50 (NAT1 [1]): 101 µM

Molecule: O=C1NC(=S)S/C1=C/c1cc(I)c(O)c(I)c1 [(5E)-[5-(4-hydroxy-3,5-diiodobenzylidene)-2-thioxo-1,3-thiazolidin-4-one]
fold more selective for NAT1 than NAT2 (NAT1 [1]): 25 fold
IC50 (NAT1 [1]): 0.732 µM

Molecule: O=C1c2ccccc2C(=O)c2c1ccc(O)c2O [Analog 3 (Alizarin), 1,2-dihydroxyanthraquinone]
IC50 (NAT1 [6]): 70 ± 1.4 µM
IC50 (recombinant human NAT2): 98.6 ± 9.4 µM
IC50 (NAT1 [2]): 0.886 ± 0.0895 µM
fold lower IC50 for NAT1 versus NAT2 (NAT1 [2]; in vitro): over 100 fold
IC50 NAT2/IC50 NAT1 (NAT1 [2]): 113

Now from value to molecule, other results behind:

inhibition of human NAT2 (recombinant human NAT2): No inhibition
fold less potent than compound 10 towards recombinant human NAT1 (NAT1 [2]): over 100 fold
IC50 NAT2/IC50 NAT1 (NAT1 [2]): >21.3
IC50 (NAT1 [2]; [10]): 94 ± 6.8 µM
Molecule: 9,10-dihydro-9,10-dioxo-1,8-anthracenediyl diethyl ester [Analog 2]

inhibition of SMZ N-acetylation in cryopreserved human hepatocytes (NAT2): no inhibition
fold lower IC50 for NAT1 versus NAT2, ABP N-acetylation (NAT1 [5]): over 50 fold
IC50 (NAT1 [6]; read-out: IC50, PABA N-acetylation in cryopreserved human hepatocytes, 50 μM PABA, 24 hr, 5 hepatocyte samples of intermediate NAT2 acetylator genotype): 158 ± 22 µM
IC50 ([7]; read-out: in situ IC50, ABP N-acetylation in CHO cells, ABP as substrate): 81.6 ± 4.4 µM
IC50 ([7]; read-out: in situ IC50, PABA N-acetylation in CHO cells, PABA as substrate): 118 ± 5 µM
IC50 (MDA-MB-231 cells [9]; read-out: IC50 for cell proliferation, MDA-MB-231, 72 hr): 32 µM
fold lower IC50 for NAT1 versus NAT2 (NAT1 [2]; in vitro): over 100 fold
IC50 NAT2/IC50 NAT1 (NAT1 [2]): 110
IC50 (NAT1 [2]; [10]): 0.75 ± 0.2 µM
Molecule: 9,10-dihydro-9,10-dioxo-1,2-anthracenediyl diethyl ester [Compound 10]
N-acetylation of PABA and ABP in MDA-MB-231 [3]: inhibited
N-acetylation of PABA and ABP in MCF-7 [4]: inhibited
cell invasion/migration, MCF-7 (MCF-7 cells): dose-dependent inhibition
reversibility of inhibition of PABA N-acetylation (human NAT1): reversible
cell proliferation, MCF-10A (MCF-10A cells; non-tumorigenic cell line, later time points): a decrease in cell proliferation was observed
IC50 (MCF-10A cells; read-out: IC50 for cell proliferation, MCF-10A, 72 hr): 113 µM
cell invasion/migration, MDA-MB-231 (MDA-MB-231 cells [8]): dose-dependent inhibition
cell viability, MDA-MB-231 (MDA-MB-231 cells [9]; 4-48 hr, 0-250 μM): did not decrease cell viability
cell proliferation, MDA-MB-231 (MDA-MB-231 cells [9]; 72 and 144 hr): dose-dependent decrease

inhibition of human NAT2 (recombinant human NAT2): No inhibition
fold less potent than compound 10 towards recombinant human NAT1 (NAT1 [2]): over 100 fold
IC50 NAT2/IC50 NAT1 (NAT1 [2]): >11.7
IC50 (NAT1 [2]; [10]): 171 ± 4.7 µM
Molecule: 1-(9,10-dihydro-8-hydroxy-9,10-dioxo-1-anthracenyl)4-ethyl ester [Analog 1]

Reference: article PMC8837702 (Archives of toxicology, 2021)
